Experimental data as given in ChEMBL document CHEMBL1641520, “Design, synthesis, and biological evaluation of novel water-soluble N-mustards as potential anticancer agents” (Bioorg Med Chem, 2011).
Calls of active or inactive are those of the source. The calls are words filed in the database; no cut-off is given here.

Tests used:
MX1 [1] = assay: Anticancer activity against human MX1 cells xenografted in athymic mouse assessed as complete tumor remission at 30 mg/kg, iv Q2D for 5 days measured after 70 days of tumor implantation; type: functional, organism-based; design: dose 30 mg/kg
Outline: (§1)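 Athymic nu/nu nude mice (male, ≥6 weeks, 20–24 g) carrying human tumor xenografts; dosing iv via tail vein, Q2D, in vehicle of DMSO/Tween 80/saline (50:40:160 µL). Dose level is the maximal tolerated dose determined beforehand. Tumor volume by caliper (length × width × height or width). Body weight taken as total minus tumor weight (1 mm³ = 1 mg). n = 4–5 mice.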

[2] = Cell cycle arrest in human H1299 cells assessed as accumulation at sub-G1 phase at 10 uM after 24 hrs by propidium iodide staining-based flow cytometry; type: functional; settings: NCI-H1299
Outline: (§2)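 H1299 non-small cell lung carcinoma cells exposed to compound for 24 h. Attached cells trypsinized, PBS-washed, fixed in ice-cold 70% ethanol for 30 min. Stained with 4 µg/ml propidium iodide in PBS with 1% Triton X-100 and 0.1 mg/ml RNase A. Analyzed by flow cytometry; phase percentages taken from DNA histograms.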

HCT-116 [3] = assay: Anticancer activity against human HCT116 cells xenografted in athymic mouse assessed as tumor suppression at 30 mg/kg, iv Q2D for 5 days; type: functional; settings: HCT-116, 120 h; outline: as §1
[4] = Cell cycle arrest in human H1299 cells assessed as accumulation at S phase at 2.5 uM after 24 hrs by propidium iodide staining-based flow cytometry; type: functional; settings: NCI-H1299; outline: as §2
[5] = Cell cycle arrest in human H1299 cells assessed as accumulation at G2/M phase at 10 uM after 24 hrs by propidium iodide staining-based flow cytometry; type: functional; settings: NCI-H1299; outline: as §2
[6] = Cytotoxicity against human H1299 cells after 72 hrs by alamar blue assay; type: functional, cell-based; settings: NCI-H1299, 72 h
Outline: (§3)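 H1299, PC3, CL1-0, CL1-5 and MCF-7 cells exposed to compound for 72 h. Alamar blue added, then 6 h at 37 °C; absorbance at 570 and 600 nm. IC50 from median-effect analysis of dose-effect data at six or seven concentrations.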

[7] = Cytotoxicity against human CL1-0 cells after 72 hrs by alamar blue assay; type: functional, cell-based; settings: CL1-0, 72 h; outline: as §3
CCRF-CEM [8] = assay: Cytotoxicity against human CCRF-CEM cells after 72 hrs by XTT assay; type: functional, cell-based
Outline: (§4)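 CCRF-CEM leukemia cells and their taxol- or vinblastine-resistant sublines given compound for 72 h. XTT read-out: after phenazine methosulfate–XTT, 6 h at 37 °C, absorbance at 450 and 630 nm. IC50 from median-effect analysis of dose-effect data at six or seven concentrations.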

CCRF-CEM [9] = assay: Cytotoxicity against vinblastine-resistant human CCRF-CEM cells after 72 hrs by XTT assay; type: functional, cell-based; outline: as §4
CCRF-CEM [10] = assay: Cytotoxicity against taxol-resistant human CCRF-CEM cells after 72 hrs by XTT assay; type: functional, cell-based; outline: as §4
[11] = Cell cycle arrest in human H1299 cells assessed as accumulation at S phase at 10 uM after 24 hrs by propidium iodide staining-based flow cytometry; type: functional; settings: NCI-H1299; outline: as §2
[12] = Cell cycle arrest in human H1299 cells assessed as accumulation at S phase at 5 uM after 24 hrs by propidium iodide staining-based flow cytometry; type: functional; settings: NCI-H1299; outline: as §2
MCF7 = assay: Cytotoxicity against human MCF7 cells after 72 hrs by alamar blue assay; type: functional, cell-based; settings: MCF7, 72 h; outline: as §3
PC-3 [13] = assay: Anticancer activity against human PC3 cells xenografted in athymic mouse assessed as tumor suppression at 30 mg/kg, iv Q2D for 4 days; type: functional; settings: PC-3, 96 h; outline: as §1
[14] = Mean residence time in Sprague-Dawley rat at 1 mg/kg, iv by LC-MS/MS analysis; type: ADME, organism-based; design: dose 1 mg/kg, route intravenous; settings: in vivo
[15] = Cell cycle arrest in human H1299 cells assessed as accumulation at G1 phase at 10 uM after 24 hrs by propidium iodide staining-based flow cytometry; type: functional; settings: NCI-H1299; outline: as §2
U-87MG ATCC = assay: Anticancer activity against human U87MG cells xenografted in athymic mouse assessed as tumor suppression at 30 mg/kg, iv Q2D for 6 days; type: functional, organism-based; design: dose 30 mg/kg; outline: as §1
PC-3 [16] = assay: Cytotoxicity against human PC3 cells after 72 hrs by alamar blue assay; type: functional, cell-based; settings: PC-3, 72 h; outline: as §3
[17] = Cell cycle arrest in human H1299 cells assessed as accumulation at G1 phase at 2.5 uM after 24 hrs by propidium iodide staining-based flow cytometry; type: functional; settings: NCI-H1299; outline: as §2
[18] = Cell cycle arrest in human H1299 cells assessed as accumulation at G2/M phase at 5 uM after 24 hrs by propidium iodide staining-based flow cytometry; type: functional; settings: NCI-H1299; outline: as §2
[19] = Cell cycle arrest in human H1299 cells assessed as accumulation at sub-G1 phase at 5 uM after 24 hrs by propidium iodide staining-based flow cytometry; type: functional; settings: NCI-H1299; outline: as §2
[20] = Cell cycle arrest in human H1299 cells assessed as accumulation at G1 phase at 5 uM after 24 hrs by propidium iodide staining-based flow cytometry; type: functional; settings: NCI-H1299; outline: as §2
[21] = Steady state clearance in Sprague-Dawley rat at 1 mg/kg, iv up to 24 hrs by LC-MS/MS analysis; type: ADME, organism-based; design: dose 1 mg/kg, route intravenous; settings: in vivo, read-out: CLss
CCRF-CEM [22] = assay: Selectivity ratio of IC50 for vinblastine-resistant human CCRF-CEM cells to IC50 for human CCRF-CEM cells; type: functional
[23] = Cell cycle arrest in human H1299 cells assessed as accumulation at G2/M phase at 2.5 uM after 24 hrs by propidium iodide staining-based flow cytometry; type: functional; settings: NCI-H1299; outline: as §2
Nucleic Acid = assay: Binding affinity to Escherichia coli plasmid EGFP-N1 DNA at 1 to 10 uM after 22 hrs by alkaline agarose gel shift assay; type: nucleic-acid assay
Outline: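 Purified pEGFP-N1 plasmid DNA (1500 ng) incubated with compound (1–20 µM) in 3 mM NaCl/1 mM sodium phosphate pH 7.4/1 mM EDTA for 2 h at 37 °C. Linearized with BamHI, ethanol-precipitated, denatured in 0.5 N NaOH-10 mM EDTA. Run on 0.8% alkaline agarose gel at 4 °C, 18 V for 22 h. Ethidium bromide stain; cross-linked double-stranded DNA scored against single-stranded DNA.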

[24] = Cytotoxicity against human CL1-5 cells after 72 hrs by alamar blue assay; type: functional, cell-based; settings: CL1-5, 72 h; outline: as §3
[25] = Cell cycle arrest in human H1299 cells assessed as accumulation at sub-G1 phase at 2.5 uM after 24 hrs by propidium iodide staining-based flow cytometry; type: functional; settings: NCI-H1299; outline: as §2
PC-3 [26] = assay: Anticancer activity against human PC3 cells xenografted in athymic mouse assessed as tumor suppression at 40 mg/kg, iv Q2D for 3 days; type: functional; settings: PC-3, 72 h; outline: as §1
MX1 [27] = assay: Cytotoxicity against human MX1 cells after 72 hrs by SRB assay; type: functional, cell-based; settings: MX1, 72 h
Outline: (§5)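 MX-1 breast and HCT-116 colon carcinoma cells exposed to compound for 72 h; growth measured by sulforhodamine B assay. IC50 from median-effect analysis of dose-effect data at six or seven concentrations.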

HCT-116 [28] = assay: Cytotoxicity against human HCT116 cells after 72 hrs by SRB assay; type: functional, cell-based; settings: HCT-116, 72 h; outline: as §5
CCRF-CEM [29] = assay: Selectivity ratio of IC50 for taxol-resistant human CCRF-CEM cells to IC50 for human CCRF-CEM cells; type: functional

CN(C)CCNC(=O)c1cccc(NC(=O)Nc2ccc(N(CCCl)CCCl)cc2)c1.Cl
inhibition (MX1 [1]): Active
Activity [2]: 26%
inhibition in vivo at 30 mg/kg (HCT-116 [3]): > 95%
Activity [4]: 1.8%
Activity [5]: 62.3%
IC50 [6]: 10400 nM
IC50 [7]: 14600 nM
IC50 (CCRF-CEM [8]): 130 nM
IC50 (CCRF-CEM [9]): 800 nM
IC50 (CCRF-CEM [10]): 1220 nM
Activity [11]: 5.2%
Activity [12]: 8.8%
IC50 (MCF7): 630 nM
inhibition in vivo at 30 mg/kg (PC-3 [13]): > 99%
MRT [14]: 6.6 min
Activity [15]: 6.5%
inhibition (U-87MG ATCC): Active
IC50 (PC-3 [16]): 1880 nM
Activity [17]: 2.3%
Activity [18]: 60.8%
Activity [19]: 19.7%
Activity [20]: 10.7%
clearance [21]: 18 mL/min/kg
Ratio IC50 (CCRF-CEM [22]): 6.2
Activity [23]: 55.9%
Activity (Nucleic Acid): Active
IC50 [24]: 6080 nM
Activity [25]: 20%
inhibition in vivo at 40 mg/kg (PC-3 [26]): > 99%
IC50 (MX1 [27]): 570 nM
IC50 (HCT-116 [28]): 690 nM
Ratio IC50 (CCRF-CEM [29]): 9.4
